The M2OR odorant receptor database

Assays:
Conditions in all cases: stereoisomer not certain
[1] = target: OR4A15 (Homo sapiens) (UniProt Q8NGL6)
Method in brief: (§1)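 Each entry records the cell line, G-protein, co-transfected protein and tags used. Methods varied with the source, often transient luciferase assays in mammalian cell lines. A receptor–molecule pair is called responsive (active) if the original authors judged its signal statistically different from baseline and non-responsive (inactive) otherwise.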

[2] = target: OR4A16 (Homo sapiens) (UniProt Q8NH70)
Method in brief: as §1

[3] = target: OR4A47 (Homo sapiens) (UniProt Q6IF82)
Method in brief: as §1

[4] = target: OR4A5 (Homo sapiens) (UniProt Q8NH83)
Method in brief: as §1

[5] = target: OR4A8 (Homo sapiens) (UniProt P0C604)
Method in brief: as §1

[6] = target: OR4B1 (Homo sapiens) (UniProt Q8NGF8)
Method in brief: as §1

[7] = target: OR4C11 (Homo sapiens) (UniProt Q6IEV9)
Method in brief: as §1

[8] = target: OR4C12 (Homo sapiens) (UniProt Q96R67)
Method in brief: as §1

[9] = target: OR4C13 (Homo sapiens) (UniProt Q8NGP0)
Method in brief: as §1

[10] = target: OR4C15 (Homo sapiens) (UniProt Q8NGM1)
Method in brief: as §1

Measured: odorant receptor agonist call

Sequence of OR4A5 (Homo sapiens) (Q8NH83 whole entry): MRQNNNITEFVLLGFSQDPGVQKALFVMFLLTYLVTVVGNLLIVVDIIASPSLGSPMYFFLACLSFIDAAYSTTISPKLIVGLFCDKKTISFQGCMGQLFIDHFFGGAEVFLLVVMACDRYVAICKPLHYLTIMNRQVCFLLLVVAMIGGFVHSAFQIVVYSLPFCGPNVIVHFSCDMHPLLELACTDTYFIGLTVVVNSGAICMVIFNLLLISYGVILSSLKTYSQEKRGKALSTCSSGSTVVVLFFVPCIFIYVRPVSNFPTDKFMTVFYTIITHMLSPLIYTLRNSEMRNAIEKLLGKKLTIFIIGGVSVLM
Sequence of OR4B1 (Homo sapiens) (Q8NGF8 whole entry): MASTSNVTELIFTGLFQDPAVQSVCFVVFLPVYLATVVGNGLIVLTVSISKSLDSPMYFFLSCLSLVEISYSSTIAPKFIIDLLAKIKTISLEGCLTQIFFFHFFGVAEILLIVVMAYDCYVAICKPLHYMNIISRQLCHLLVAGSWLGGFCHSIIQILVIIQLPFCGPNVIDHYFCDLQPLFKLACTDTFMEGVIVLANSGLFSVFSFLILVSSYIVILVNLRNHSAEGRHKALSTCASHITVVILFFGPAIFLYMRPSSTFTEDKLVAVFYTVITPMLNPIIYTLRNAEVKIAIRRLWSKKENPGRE
Sequence of OR4A47 (Homo sapiens) (Q6IF82 whole entry): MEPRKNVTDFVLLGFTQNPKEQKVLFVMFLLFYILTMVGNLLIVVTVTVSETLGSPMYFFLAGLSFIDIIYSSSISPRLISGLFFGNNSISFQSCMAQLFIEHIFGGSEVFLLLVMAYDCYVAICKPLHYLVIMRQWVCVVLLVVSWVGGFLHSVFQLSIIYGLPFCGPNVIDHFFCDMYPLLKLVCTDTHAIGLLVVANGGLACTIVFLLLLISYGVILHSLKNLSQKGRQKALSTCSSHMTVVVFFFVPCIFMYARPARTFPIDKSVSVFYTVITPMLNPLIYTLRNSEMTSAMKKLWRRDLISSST
Sequence of OR4C13 (Homo sapiens) (Q8NGP0 whole entry): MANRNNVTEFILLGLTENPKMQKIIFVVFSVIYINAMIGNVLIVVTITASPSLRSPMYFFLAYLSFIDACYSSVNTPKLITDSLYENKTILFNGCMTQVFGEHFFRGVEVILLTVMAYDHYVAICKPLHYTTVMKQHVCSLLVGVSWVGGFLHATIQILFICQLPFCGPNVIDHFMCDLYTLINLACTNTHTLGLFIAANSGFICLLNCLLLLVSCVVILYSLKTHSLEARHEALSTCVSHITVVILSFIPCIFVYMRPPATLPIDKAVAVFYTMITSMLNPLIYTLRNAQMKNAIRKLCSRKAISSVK
Sequence of OR4C12 (Homo sapiens) (Q96R67 whole entry): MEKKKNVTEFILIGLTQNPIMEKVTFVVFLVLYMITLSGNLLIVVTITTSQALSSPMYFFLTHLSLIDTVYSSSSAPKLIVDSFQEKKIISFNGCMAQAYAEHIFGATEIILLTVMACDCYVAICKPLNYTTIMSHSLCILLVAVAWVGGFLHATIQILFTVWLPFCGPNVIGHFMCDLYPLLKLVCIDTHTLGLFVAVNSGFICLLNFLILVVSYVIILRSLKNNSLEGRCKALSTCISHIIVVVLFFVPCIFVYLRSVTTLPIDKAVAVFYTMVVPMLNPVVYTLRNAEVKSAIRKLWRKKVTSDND
Sequence of OR4A16 (Homo sapiens) (Q8NH70 whole entry): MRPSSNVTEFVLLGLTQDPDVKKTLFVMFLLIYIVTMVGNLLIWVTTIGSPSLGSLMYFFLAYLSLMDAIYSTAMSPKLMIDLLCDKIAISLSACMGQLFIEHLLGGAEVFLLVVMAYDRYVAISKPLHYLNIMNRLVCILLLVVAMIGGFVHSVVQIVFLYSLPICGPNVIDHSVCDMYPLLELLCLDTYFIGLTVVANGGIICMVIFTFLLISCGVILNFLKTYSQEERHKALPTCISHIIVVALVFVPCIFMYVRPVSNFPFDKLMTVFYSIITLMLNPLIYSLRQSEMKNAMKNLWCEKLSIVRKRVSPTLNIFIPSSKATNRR
Sequence of OR4C11 (Homo sapiens) (Q6IEV9 whole entry): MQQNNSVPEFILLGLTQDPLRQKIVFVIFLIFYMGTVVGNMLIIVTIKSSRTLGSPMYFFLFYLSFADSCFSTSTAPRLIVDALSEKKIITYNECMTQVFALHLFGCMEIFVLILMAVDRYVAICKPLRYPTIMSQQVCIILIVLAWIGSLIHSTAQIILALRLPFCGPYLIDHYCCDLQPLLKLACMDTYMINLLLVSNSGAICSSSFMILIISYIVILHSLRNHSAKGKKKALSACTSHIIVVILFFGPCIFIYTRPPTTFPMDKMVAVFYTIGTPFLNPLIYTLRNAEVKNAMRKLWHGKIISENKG
Sequence of OR4A15 (Homo sapiens) (Q8NGL6 whole entry): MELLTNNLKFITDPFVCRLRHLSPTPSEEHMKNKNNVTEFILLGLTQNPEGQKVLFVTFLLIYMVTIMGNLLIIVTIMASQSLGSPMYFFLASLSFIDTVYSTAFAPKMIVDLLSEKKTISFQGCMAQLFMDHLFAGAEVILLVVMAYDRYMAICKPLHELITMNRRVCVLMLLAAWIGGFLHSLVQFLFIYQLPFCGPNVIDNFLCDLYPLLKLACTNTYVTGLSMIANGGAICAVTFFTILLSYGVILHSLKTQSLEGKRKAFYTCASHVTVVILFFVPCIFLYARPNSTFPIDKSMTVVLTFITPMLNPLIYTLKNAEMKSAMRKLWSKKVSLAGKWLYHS
Sequence of OR4C15 (Homo sapiens) (Q8NGM1 whole entry): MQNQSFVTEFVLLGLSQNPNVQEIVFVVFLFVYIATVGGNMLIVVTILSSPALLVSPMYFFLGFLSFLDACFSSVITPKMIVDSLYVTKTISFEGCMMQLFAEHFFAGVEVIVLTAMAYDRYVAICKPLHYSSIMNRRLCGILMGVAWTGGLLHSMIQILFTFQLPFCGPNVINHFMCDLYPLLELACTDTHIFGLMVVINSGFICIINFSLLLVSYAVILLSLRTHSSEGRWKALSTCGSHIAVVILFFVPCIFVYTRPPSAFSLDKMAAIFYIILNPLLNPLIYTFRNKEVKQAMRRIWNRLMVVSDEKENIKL
Sequence of OR4A8 (Homo sapiens) (P0C604 whole entry): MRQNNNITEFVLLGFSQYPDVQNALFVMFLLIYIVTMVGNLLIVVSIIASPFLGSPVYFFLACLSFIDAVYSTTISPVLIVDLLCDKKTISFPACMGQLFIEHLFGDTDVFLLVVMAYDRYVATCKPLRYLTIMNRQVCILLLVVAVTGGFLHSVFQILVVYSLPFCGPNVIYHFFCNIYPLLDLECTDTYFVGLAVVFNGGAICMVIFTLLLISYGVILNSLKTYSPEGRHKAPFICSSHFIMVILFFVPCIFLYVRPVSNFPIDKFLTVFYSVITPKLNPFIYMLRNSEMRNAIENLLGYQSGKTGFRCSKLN

Cc1c([N+](=O)[O-])c(C)c([N+](=O)[O-])c(C(C)(C)C)c1[N+](=O)[O-]
inactive: all assays above

C=CCOC(=O)Cc1ccccc1
not listed: [5] | [10]
inactive: all other assays above
